According to ChEMBL document CHEMBL1141230, “Synthesis and pharmacology of willardiine derivatives acting as antagonists of kainate receptors” (J Med Chem, 2005):
pIC50, pKd, pKi: −log10 of the molar value.

Key:
[1] = target: T1, Glutamate receptor ionotropic, AMPA (Rattus norvegicus, UniProt P19490+P19491+P19492+P19493); assay: (§1) Antagonist activity on AMPA receptor expressed on rat motoneurons by its ability to reduce the fast component dorsal root evoked ventral root potential (fDR-VRP); type: functional
[2] = target: Glutamate receptor ionotropic, kainate 2 (Rattus norvegicus, UniProt P42260); assay: (§2) Displacement of [3H]kainate from rat GLUK6 receptor expressed in HEK293 cells; type: cell-based
[3] = target: T1, Glutamate receptor ionotropic, AMPA; assay: Displacement of [3H](S)-5-fluorowillardiine from AMPA receptor in rat brain membrane; type: cell membranes
[4] = target: Glutamate receptor ionotropic, kainate 1 (Rattus norvegicus) (UniProt P22756); assay: Percentage depression of GLUK5 containing kainate induced depolarization on isolated neonatal rat dorsal root C-fibers at 200 uM; type: functional
[5] = target: Glutamate receptor ionotropic, kainate (Rattus norvegicus); assay: Displacement of [3H]SYM2081 from kainate receptor in rat brain membrane
[6] = target: Glutamate receptor ionotropic, kainate 2 (Rattus norvegicus) (UniProt P42260); assay: as §2; type: cell-based
[7] = target: Glutamate receptor ionotropic, kainate 1 (Rattus norvegicus, UniProt P22756); assay: Antagonism on GLUK5 containing kainate induced depolarization of isolated neonatal rat dorsal root C-fibers; type: functional
[8] = target: Glutamate receptor ionotropic, AMPA (Rattus norvegicus, UniProt P19491+P19492+P19493+P19490); assay: as §1; type: functional
[9] = Inhibitory effect on glutamate-induced calcium influx at homomeric human GLUK5/GLUK2 receptor clone expressed in HEK293 cells; type: functional
Method in brief: (§3)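 HEK293 lines stably coexpressing human GLUK5 with GLUK2 or GLUK6 (GLUK5(R)/GLUK6(Q)), FLIPR calcium assay with concanavalin A present. Antagonist given alone at first addition, then with 100 µM glutamate at second. Curves fit with slope 1, top/bottom fixed at 100%/0%. Kb = IC50/(1+[Glu]/EC50 Glu), glutamate EC50 from curves on same plate.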

[10] = Inhibitory effect on glutamate-induced calcium influx at homomeric human GLUK5/GLUK6 receptor clone expressed in HEK293 cells; type: functional; method in brief: as §3
[11] = target: Glutamate receptor ionotropic, kainate 1 (Homo sapiens) (UniProt P39086); assay: Inhibitory effect on glutamate-induced calcium influx at homomeric human GLUK5 receptor expressed in HEK293 cells; type: functional, cell-based
Method in brief: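 HEK293 cells stably expressing human GLUK5(Q), calcium fluorescence assay (FLIPR) in presence of concanavalin A. Antagonist added alone first, then with 100 µM glutamate. Curves fitted with slope fixed at 1; Kb from IC50 via Cheng-Prusoff using glutamate EC50 determined in same plate.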

Sequence of Glutamate receptor ionotropic, kainate 1 (P22756 whole entry): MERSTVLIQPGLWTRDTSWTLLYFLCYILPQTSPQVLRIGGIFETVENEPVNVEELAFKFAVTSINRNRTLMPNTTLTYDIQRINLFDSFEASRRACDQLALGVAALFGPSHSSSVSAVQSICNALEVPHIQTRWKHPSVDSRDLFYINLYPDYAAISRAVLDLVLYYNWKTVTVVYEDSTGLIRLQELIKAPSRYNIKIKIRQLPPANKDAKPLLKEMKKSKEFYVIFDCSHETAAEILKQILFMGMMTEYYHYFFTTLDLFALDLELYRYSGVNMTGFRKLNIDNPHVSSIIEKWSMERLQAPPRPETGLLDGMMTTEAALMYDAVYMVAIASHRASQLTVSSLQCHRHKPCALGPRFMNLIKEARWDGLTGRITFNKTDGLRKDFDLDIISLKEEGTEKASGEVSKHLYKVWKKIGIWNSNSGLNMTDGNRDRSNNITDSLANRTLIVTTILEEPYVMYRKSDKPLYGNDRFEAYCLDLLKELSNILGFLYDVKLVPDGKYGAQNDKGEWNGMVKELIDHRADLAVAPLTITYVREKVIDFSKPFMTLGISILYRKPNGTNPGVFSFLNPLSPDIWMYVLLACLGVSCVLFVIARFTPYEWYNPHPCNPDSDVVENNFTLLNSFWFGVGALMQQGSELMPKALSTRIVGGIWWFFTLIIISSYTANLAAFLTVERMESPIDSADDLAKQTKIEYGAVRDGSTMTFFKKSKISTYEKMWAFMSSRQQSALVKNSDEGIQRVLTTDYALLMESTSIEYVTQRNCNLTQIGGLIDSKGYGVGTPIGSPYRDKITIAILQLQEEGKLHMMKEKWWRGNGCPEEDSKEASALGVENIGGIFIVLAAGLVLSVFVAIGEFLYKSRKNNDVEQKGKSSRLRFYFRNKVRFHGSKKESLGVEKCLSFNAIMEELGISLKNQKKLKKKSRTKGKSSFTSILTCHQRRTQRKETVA
Sequence of Glutamate receptor ionotropic, kainate 2 (P42260 whole entry): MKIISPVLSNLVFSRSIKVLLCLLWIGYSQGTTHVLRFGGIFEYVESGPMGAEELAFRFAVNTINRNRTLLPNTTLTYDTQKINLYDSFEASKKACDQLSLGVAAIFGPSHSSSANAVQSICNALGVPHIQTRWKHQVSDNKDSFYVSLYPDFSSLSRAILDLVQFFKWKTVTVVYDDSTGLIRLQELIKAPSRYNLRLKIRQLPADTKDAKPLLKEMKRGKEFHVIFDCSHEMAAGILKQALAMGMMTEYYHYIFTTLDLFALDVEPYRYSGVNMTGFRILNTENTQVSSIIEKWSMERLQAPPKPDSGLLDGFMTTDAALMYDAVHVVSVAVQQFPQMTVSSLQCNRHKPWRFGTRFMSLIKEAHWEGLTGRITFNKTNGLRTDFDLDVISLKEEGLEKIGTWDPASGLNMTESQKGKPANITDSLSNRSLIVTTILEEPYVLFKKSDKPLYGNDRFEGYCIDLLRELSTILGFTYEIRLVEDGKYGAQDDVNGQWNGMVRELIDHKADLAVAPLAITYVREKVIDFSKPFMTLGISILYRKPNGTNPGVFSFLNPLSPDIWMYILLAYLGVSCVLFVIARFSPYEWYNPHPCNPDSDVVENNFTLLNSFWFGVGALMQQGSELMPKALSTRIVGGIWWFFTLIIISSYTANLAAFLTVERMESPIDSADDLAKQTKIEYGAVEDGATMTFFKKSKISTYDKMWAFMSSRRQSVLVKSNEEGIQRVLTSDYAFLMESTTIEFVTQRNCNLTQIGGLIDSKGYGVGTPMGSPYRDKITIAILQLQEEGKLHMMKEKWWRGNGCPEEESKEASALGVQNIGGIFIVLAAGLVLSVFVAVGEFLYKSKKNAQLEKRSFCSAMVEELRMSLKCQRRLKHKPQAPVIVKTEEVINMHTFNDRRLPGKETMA
Sequence of Glutamate receptor ionotropic, kainate 1 (Rattus norvegicus) (P22756 whole entry): as the sequence (P22756 whole entry) above
Sequence of Glutamate receptor ionotropic, kainate 2 (Rattus norvegicus) (P42260 whole entry): as the sequence (P42260 whole entry) above
Sequence of Glutamate receptor ionotropic, kainate 1 (Homo sapiens) (P39086 whole entry): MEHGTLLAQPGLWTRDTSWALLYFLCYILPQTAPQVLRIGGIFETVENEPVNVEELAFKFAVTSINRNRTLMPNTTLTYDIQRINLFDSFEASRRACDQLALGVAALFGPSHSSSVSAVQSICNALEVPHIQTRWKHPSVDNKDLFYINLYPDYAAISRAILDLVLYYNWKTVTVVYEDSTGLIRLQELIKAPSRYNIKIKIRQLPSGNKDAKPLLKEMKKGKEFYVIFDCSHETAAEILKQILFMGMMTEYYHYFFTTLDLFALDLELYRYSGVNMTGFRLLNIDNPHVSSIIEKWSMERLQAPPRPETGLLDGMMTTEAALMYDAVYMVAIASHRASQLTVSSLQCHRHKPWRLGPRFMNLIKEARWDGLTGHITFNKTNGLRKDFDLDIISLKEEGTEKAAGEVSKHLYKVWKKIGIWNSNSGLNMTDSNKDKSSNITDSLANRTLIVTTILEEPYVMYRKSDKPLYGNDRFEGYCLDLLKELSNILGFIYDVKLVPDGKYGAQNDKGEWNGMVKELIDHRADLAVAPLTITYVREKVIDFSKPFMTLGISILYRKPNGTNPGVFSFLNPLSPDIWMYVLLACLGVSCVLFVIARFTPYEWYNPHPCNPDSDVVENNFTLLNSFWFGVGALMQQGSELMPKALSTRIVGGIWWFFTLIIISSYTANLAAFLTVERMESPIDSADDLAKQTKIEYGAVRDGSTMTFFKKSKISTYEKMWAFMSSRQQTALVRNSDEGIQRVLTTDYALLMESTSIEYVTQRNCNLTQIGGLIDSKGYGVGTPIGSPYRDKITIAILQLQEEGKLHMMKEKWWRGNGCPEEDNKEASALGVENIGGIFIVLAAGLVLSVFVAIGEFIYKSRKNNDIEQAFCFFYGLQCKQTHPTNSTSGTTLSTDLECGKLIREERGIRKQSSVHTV

| SMILES | pIC50 [1] | pKi [2] | pKd [7] | further results |
| --- | --- | --- | --- | --- |
| N[C@@H](Cn1cc([N+](=O)[O-])c(=O)n(CCC(=O)O)c1=O)C(=O)O | 4.10 | < 4.00 |  |  |
| N[C@H](Cn1ccc(=O)n(CCCC(=O)O)c1=O)C(=O)O |  |  |  | pKi [3]: 3.83; Activity [4]: 22.8%; pKi [5]: < 3.30 |
| N[C@@H](CNC(=O)NCc1cccc(C(=O)O)c1)C(=O)O | < 3.00 |  |  |  |
| C=C(C)[C@H]1CN[C@H](C(=O)O)[C@H]1CC(=O)O |  |  |  | Bmax [6]: 1.53 pmol/mg |
| N#Cc1cc2c(cc1[N+](=O)[O-])=NC(=O)C(=O)N=2 |  | 5.98 | 5.78 |  |
| N[C@@H](Cn1ccc(=O)n(Cc2cccc(C(=O)O)c2)c1=O)C(=O)O |  | < 3.00 | 4.31 |  |
| N[C@@H](Cn1ccc(=O)n(CC(=O)O)c1=O)C(=O)O | 3.54 |  |  | pKi [3]: 3.71 |
| N[C@@H](Cn1ccc(=O)n(CCCC(=O)O)c1=O)C(=O)O | 3.87 | < 3.00 | 4.22 | pKi [3]: 4.75; pKi [5]: 4.02 |
| N[C@H](Cn1ccc(=O)n(CCC(=O)O)c1=O)C(=O)O |  | < 4.00 |  | Activity [4]: 13.2% |
| N[C@@H](Cn1ccc(=O)n(Cc2ccccc2C(=O)O)c1=O)C(=O)O | 3.97 | < 3.00 | 6.40 |  |
| N[C@@H](Cn1cc(I)c(=O)n(Cc2ccccc2C(=O)O)c1=O)C(=O)O | 4.13 | < 4.00 | 6.68 |  |
| Cn1c(=O)ccn(C[C@H](N)C(=O)O)c1=O |  | < 4.00 |  | IC50 [8]: Agonist |
| N[C@@H](Cn1cc(I)c(=O)n(CCC(=O)O)c1=O)C(=O)O | 4.86 | < 4.00 | 5.09 | pKi [3]: 5.30; pKi [5]: 4.28 |
| NC(Cn1ccc(=O)n(Cc2ccccc2C(=O)O)c1=O)C(=O)O (racemic) | 4.01 | < 3.00 | 5.96 | Kb [9]: 1000 nM; Kb [10]: 800 nM; Kb [11]: 600 nM |
| N[C@@H](Cn1c(=O)ccn(CC(=O)O)c1=O)C(=O)O |  | < 4.00 |  | pKi [3]: < 3.00; pKi [5]: < 3.30 |
| N[C@@H](Cn1ccc(=O)n(CCC(=O)O)c1=O)C(=O)O |  | < 4.00 | 4.14 |  |
| N[C@@H](Cn1ccc(=O)n(Cc2ccc(C(=O)O)cc2)c1=O)C(=O)O |  | < 4.00 | 5.03 |  |
| N[C@H](Cn1ccc(=O)n(Cc2ccccc2C(=O)O)c1=O)C(=O)O | < 4.00 | < 3.00 | < 4.00 |  |
